Sampled rows, rich in hits. Any-hit rate of the full collection: about 3.7%.
hERG rescue – hERG (human) protection from proarrhythmic block; CHO-hERG, FluxOR thallium flux, dofetilide IC70 present; activation (rescue from dofetilide block), less the hit threshold, % at 10 µM; 310,000 compounds, 0.51% hits; AID 1511;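 active = activation above the mean of controls blocked by dofetilide plus 5 SD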;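 also: thallium influx through hERG after potassium depolarization seen as dye fluorescence rise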
KCNQ1 pot – human KCNQ1 channel potentiation or activation. AID 2648. P51787. CHO-K1 KCNQ1, thallium flux FluxOR fluorescence; hits give high values. B-score at 10 µM. 310,000 compounds, 0.35% hits;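 active = fluorescence ratio B-score, a plate-corrected score, at least three library SD, with initial intensity B-score within 5 SD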
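Medium – assay buffer, equal DMSO in all wells · Material – CHO-K1 cell line with stable KCNQ1 potassium channel expression · Signal – kinetic FluxOR thallium fluorescence, 10-s 1-Hz baseline, 110-s post-stimulus read · Compound – single concentration per compound, DMSO matched to controls · Schedule – 37 °C overnight plating, 90-min dark dye load, 20-min compound pretreatment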
KCNK3 inh – human KCNK3 channel inhibition, primary screen; CHO-KCNK3 thallium flux, FluxOR fluorescence; hits give low values; B-score at 10 µM; 340,000 compounds, 0.84% hits; AID 602410; O14649;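 active = B-score under library mean minus 4 SD, starting fluorescence ratio at most library mean plus 5 SD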;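 also: more negative B-score means stronger inhibition of thallium flux through KCNK3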
KCNQ1 block – inhibitors of human KCNQ1 potassium channel. CHO-K1 KCNQ1, FluxOR thallium flux fluorescence; hits give high values. B-score at 10 µM. 310,000 compounds, 1.3% hits;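 active = compounds whose thallium flux B-score, printed positive for inhibition, exceeds three library SD while starting fluorescence stays within three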;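 also: channel opened by potassium depolarization with thallium stimulus after 20 min compound exposure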
Kir21 inh – inhibitors of mouse Kir2.1 inward-rectifier potassium channel. P35561. HEK293-Kir2.1, FluxOR thallium flux fluorescence; hits give low values. B-score at 10 µM. 310,000 compounds, 0.85% hits;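 active = fluorescence ratio B-score at or below minus 3 SD of library scores, with starting-brightness B-score within 2 SD, cut at about -4.2 in these data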;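 also: channel flux triggered by added potassium and thallium sulfate stimulus; B-score of peak minus minimum fluorescence over baseline after thallium stimulus; more negative B-score means stronger Kir2.1 block with less thallium influx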
KCNK9 inh-1 – human KCNK9 channel inhibition; HEK293 KCNK9, FluxOR thallium flux fluorescence; hits give low values; Q9NPC2; 310,000 compounds, 1.2% hits; B-score at 10 µM;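 active = ratio B-score over 3 SD below the library mean, with starting fluorescence within 5 SD of its mean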;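 also: negative B-score means less thallium flux so channel inhibition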
hERG inh – hERG (human) inhibition as Kir2.1 counter-screen. shares compounds with Kir21 inh. hERG-expressing cells, thallium flux. inhibition, % at 10 µM. 320 compounds, 20% hits. AID 2236;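 also: host cells are CHO cells stably expressing hERG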
KCNK9 inh-2 – tests whether Kir2.1 inhibitors also affect human KCNK9 | 320 compounds, 5% hits | inhibition, % at 10 µM | KCNK9-expressing cells, ion flux inhibition | AID 2329 | shares compounds with Kir21 inh
Kir21 ephys inh – blocks mouse Kir2.1 current in automated electrophysiology; 320 compounds, 71% hits; inhibition, % at 25 µM; shares compounds with Kir21 inh; Kir2.1 cells, automated patch-clamp current inhibition
* marks the source's active call; other numbers are inactive results; i = inactive; . = no result given. Unless noted, no rule for the calls is given here.

SMILES | hERG rescue | KCNQ1 pot | KCNK3 inh | KCNQ1 block | Kir21 inh | KCNK9 inh-1 | others
O=C(NC(=S)N1CCCCCC1)c1ccccc1 | 5.8* | i | i | i | 0.07 | i
CCOc1ccccc1C(C(=O)NC1CCCC1)N(C(=O)c1csnn1)C1CC1 (stereo unspecified) | -6 | i | i | i | -1.5 | i
COc1ccccc1Nc1nc(N)nc(CN2CCC(Cc3ccccc3)CC2)n1 | -19 | i | i | i | -2.7 | i
O=C(CN(C1CCCCC1)S(=O)(=O)c1ccc(Cl)cc1)N1CCOCC1 | -18 | i | i | i | -0.39 | i
Cc1[nH]c2ccccc2c1C(=O)CSc1n[nH]c(N)n1 | -14 | i | i | i | -0.01 | i
COc1ccc(NC(=O)CSCC(=O)Nc2ccc(S(=O)(=O)N3CCCCC3)cc2)cc1 | -8 | i | i | i | -0.35 | i
Cc1cc(S(=O)(=O)Nc2cc(C)c(O)c(C)c2)c(C)s1 | -3 | i | i | i | -6.7* | i | hERG inh=i;KCNK9 inh-2=i;Kir21 ephys inh=18%*
CN(C)c1ccc(Nc2nc(N)c3ccccc3n2)cc1 | -8 | i | i | i | -7.5* | i | hERG inh=i;KCNK9 inh-2=i;Kir21 ephys inh=65%*
COC(=O)C1=C(C(=O)OC)[C@@H]2N(Cc3ccccc3)c3ccccc3[C@@]23C[C@@H](C(=O)OC)N(C(C)=O)C3=N1 | -1 | i | i | i | -0.16 | i
O=C(NCc1cccs1)C(=O)c1cn(CC(=O)N2CCCC2)c2ccccc12 | -8 | i | i | i | 0.73 | i
CCCc1ccc(Oc2c(-c3ccc(O)c(C)c3O)n[nH]c2C)cc1 | -17 | i | i | i | -1.5 | i
Cc1ccc(C(=O)CSc2nnc3c4ccccc4nc(Cc4ccccc4)n23)cc1 | -8 | i | i | i | 0.57 | i
COCCNC(=O)C(c1ccc(C)o1)N(Cc1ccc(OC)cc1)C(=O)Cn1nnc2ccccc21 (stereo unspecified) | 6.5* | i | i | i | 0.22 | i
O=C1CN(S(=O)(=O)c2cccc(Cl)c2Cl)c2ccccc2N1 | -7 | i | i | i | -5.7* | i | hERG inh=i;KCNK9 inh-2=i;Kir21 ephys inh=i
CC(C)(c1ccccc1)c1ccc(OCCCNCCO)cc1 | -11 | i | i | i | -8.6* | i | hERG inh=i;KCNK9 inh-2=i;Kir21 ephys inh=59%*
CC(C)CN(C(=O)CC(C)c1ccccc1)c1c(N)n(Cc2ccccc2)c(=O)[nH]c1=O (stereo unspecified) | -8 | i | i | i | 0.14 | i
CC1(C)C=Cc2c(ccc3c2OC[C@H](c2ccc(O)cc2O)C3)O1 | . | . | i | . | . | .
COCC(C)NC(C(=O)Nc1ccc(Cl)c([N+](=O)[O-])c1)c1ccccc1 (stereo unspecified) | -10 | i | i | i | -3.7 | i
CC1c2ccsc2CCN1S(=O)(=O)c1ccccc1 (stereo unspecified) | -15 | i | i | i | -6.8* | i
COc1cccc2sc(Nc3nnc(-c4ccc(F)cc4)o3)nc12 | 46* | 94* | i | i | 1.2 | i
CC(Sc1ncccn1)C(=O)NNC(=O)c1cccc(Cl)c1 (stereo unspecified) | . | . | i | . | . | .
O=C(O)/C=C/C(=O)N1CCN(c2cccc(Cl)c2)CC1 | -18 | i | i | i | 4.3 | i | hERG inh=i;KCNK9 inh-2=i;Kir21 ephys inh=i
C=CCN(CC=C)C(=S)NC(=O)c1ccc(C)c(Br)c1 | 87* | 56* | i | i | -0.03 | i
CSc1nc(-c2ccccc2)nn1S(=O)(=O)c1ccccc1 | -16 | i | i | i | 0.91 | i
CCC(=O)OCc1c(C(F)(F)F)nn(C)c1Sc1ccc(F)cc1 | -20 | i | i | i | -8.4* | i | hERG inh=i;KCNK9 inh-2=i;Kir21 ephys inh=31%*
Cc1ccc2oc(C(=O)NCC(c3ccco3)N(C)C)c(C)c2c1 (stereo unspecified) | -9 | i | i | i | -1.6 | i

From PubChem
